Experimental data reported in ChEMBL document CHEMBL1122317, “Role of substrate lipophilicity on the N-demethylation and type I binding of 3-O-alkylmorphine analogues” (J Med Chem, 1983).
pKd: −log10 of the molar value.

Assays:
Format in all cases: ADME
[1] = Maximum optimal dose expressed as OD max X 10e-(2/3) mg
In short: (§1)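 Type I difference spectra recorded at 350–500 nm in washed liver microsomes from fed, untreated 180–250 g male CD rats, 3 mg protein/mL in 0.15 M KCl-0.05 M Tris. Split-beam cuvettes were warmed to 37 °C for 5 min, then substrate added stepwise to the sample side and buffer to the reference. Ks came from double-reciprocal plots of the 390–420 nm absorbance difference. Triplicate determinations.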

[2] = Spectral dissociation constant of the compound.; details: read-out: Ks; in short: as §1
[3] = Michaelis constant in N-demethylation.
In short: (§2)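 Male CD rat hepatic microsomes (1 mg protein/mL) in 0.15 M KCl-0.05 M Tris with 5 mM MgCl2 and an NADPH-generating system (0.33 mM NADP, 5.5 mM glucose 6-phosphate, 0.67 U/mL G6PDH). Incubated in air for 10 min at 37 °C. Formaldehyde measured colorimetrically with acetylacetone at 412 nm, correcting for substrate-free blanks. Km and Vmax taken from triplicates at 11 substrate concentrations.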

[4] = Vmax value in N-demethylation.; in short: as §2
[5] = Michaelis constant in O-dealkylation.
In short: (§3)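 Octyl[6-3H]morphine N- and O-dealkylation assayed radiometrically in rat liver microsomes (1 mg protein/mL). Triplicate 20-min incubations used eight substrate concentrations from 0.1 to 1.0 mM. Reactions were stopped with acetone and extracted, then metabolites were located by UV, scraped and counted by scintillation. Km and Vmax came from Lineweaver-Burk plots, averaged over three separate studies.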

[6] = Vmax value in O-dealkylation.; in short: as §3
[7] = Rate of ethylmorphine N-demethylase in the presence of various concentrations (uM) at 20 uM concentration.
In short: (§4)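 2 mM 3-O-ethylmorphine was N-demethylated for 10 min at 37 °C by male CD rat liver microsomes (1 mg protein/mL) with an NADPH-generating system, with 0, 20, 200 or 2000 μM added decyl or dodecyl analogue. Formaldehyde was read colorimetrically at 412 nm. Rate is nmol/min/mg protein, from triplicate incubations.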

[8] = Rate of ethylmorphine N-demethylase in the presence of various concentrations (uM) at 2000 uM concentration.; in short: as §4
[9] = Rate of ethylmorphine N-demethylase in the presence of various concentrations (uM) at 200 uM concentration.; in short: as §4
[10] = Maximum optimal dose expressed as OD max X 10e-(2/3) mg; ND = no detectable binding spectra.; in short: as §1
[11] = Rate of ethylmorphine N-demethylase in the presence of various concentrations (uM) at 0 uM concentration.; in short: as §4
[12] = Spectral dissociation constant of the compound; ND = no detectable binding spectra.; in short: as §1

CCCCCOc1ccc2c3c1OC1C(O)C=CC4C(C2)N(C)CCC341.Cl (configuration not stated)
OD max [1]: 2 mg | pKd [2]: 4.84

CCOc1ccc2c3c1OC1C(O)C=CC4C(C2)N(C)CCC341.Cl (configuration not stated)
Km [3]: 245 µM | OD max [1]: 1.9 mg | Vmax [4]: 9.31 nM/min | Km [5]: 55 µM | pKd [2]: 4.54 | Vmax [6]: 1.86 nM/min

CCCOc1ccc2c3c1OC1C(O)C=CC4C(C2)N(C)CCC341.Cl (configuration not stated)
OD max [1]: 1.8 mg | pKd [2]: 4.55

CCCCOc1ccc2c3c1OC1C(O)C=CC4C(C2)N(C)CCC341.Cl (configuration not stated)
OD max [1]: 2.06 mg | pKd [2]: 4.74

CCCCCCCCCCCCOc1ccc2c3c1OC1C(O)C=CC4C(C2)N(C)CCC341.Cl (configuration not stated)
Rate [7]: 8.81 nM/min | Rate [8]: 9.06 nM/min | Rate [9]: 8.98 nM/min | OD max [10]: No detectable binding spectra | Rate [11]: 8.92 nM/min | Ks [12]: No detectable binding spectra

CCCCCCCCOc1ccc2c3c1OC1C(O)C=CC4C(C2)N(C)CCC341.Cl (configuration not stated)
Km [3]: 67 µM | OD max [1]: 2.1 mg | Vmax [4]: 1.98 nM/min | Km [5]: 125 µM | pKd [2]: 5.06 | Vmax [6]: 3.57 nM/min

CCCCCCOc1ccc2c3c1OC1C(O)C=CC4C(C2)N(C)CCC341.Cl (configuration not stated)
OD max [1]: 1.9 mg | pKd [2]: 4.89

CCCCCCCCCCOc1ccc2c3c1OC1C(O)C=CC4C(C2)N(C)CCC341.Cl (configuration not stated)
Rate [7]: 8.92 nM/min | Rate [8]: 9.22 nM/min | Rate [9]: 9.12 nM/min | OD max [10]: No detectable binding spectra | Rate [11]: 9.11 nM/min | Ks [12]: No detectable binding spectra

CCCCCCCCCOc1ccc2c3c1OC1C(O)C=CC4C(C2)N(C)CCC341.Cl (configuration not stated)
OD max [1]: 2.15 mg | pKd [2]: 5.12

CCCCCCCOc1ccc2c3c1OC1C(O)C=CC4C(C2)N(C)CCC341.Cl (configuration not stated)
OD max [1]: 1.8 mg | pKd [2]: 4.94

COc1ccc2c3c1O[C@H]1[C@@H](O)C=C[C@H]4[C@@H](C2)N(C)CC[C@@]341.O=S(=O)(O)O
OD max [1]: 1.85 mg
